Measurements taken from ChEMBL document CHEMBL1154155, “Novel 2,4,5-trisubstituted oxazole derivatives: synthesis and antiproliferative activity” (Eur J Med Chem, 2009).

Test system: A-431
Assay: Antiproliferative activity against human A431 cells after 48 hrs by MTT assay
Format: functional, cell-based
Settings: A-431, 48 h
In short: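 Cells in complete medium seeded into 96-well plates, preincubated 24 h at 37 °C, 5% CO₂ before cytotoxicity assessment; absorbance read at 570 nm on plate reader.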

O=c1[nH]cc(F)c(=O)[nH]1 [FLUOROURACIL]
IC50: 18 nM
